Test [1] is described as follows: Antiinflammatory activity in rat Polymorphonuclear leukocyte assessed as inhibition of LPS-induced nitric oxide production at 5 uM. It is filed as functional. In short, it runs like this: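 Rat polymorphonuclear leukocytes stimulated with LPS; compounds tested at 5 μM, with dexamethasone at the same concentration as positive control. NO in culture supernatant was read by Griess reaction: equal volume of reagent (0.1% naphthylethylenediamine, 1% sulfanilamide in 5% phosphoric acid), 20 min at room temperature, A540, against sodium nitrite standards. Percent inhibition, n = 3.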

The nature of test [2]: Antiinflammatory activity in Macrophage assessed as LPS-induced nitric oxide production by Griess assay. In kind it is functional, cell-based. In short, it runs like this:
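LPS-activated macrophages. Nitrite in culture supernatant was measured by the Griess reaction: supernatant mixed with an equal volume of Griess reagent (0.1% w/v N-(1-naphthyl)ethylenediamine dihydrochloride plus 1% w/v sulfanilamide in 5% v/v phosphoric acid, combined within 1 h of use), 20 min at room temperature, then A540. Sodium nitrite standards were used. Result reported as IC50.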
(In general: The Griess reaction detects nitrite, a stable product of nitric oxide.)

Here are results for eleven compounds from ChEMBL document CHEMBL1781996, “Potential anti-inflammatory constituents of the stems of Gordonia chrysandra” (J Nat Prod, 2011).

The structures appear in SMILES notation.

For orientation: inhibition means the relative decrease from the control value, in per cent. As for `COc1cc(C(=O)OC[C@H]2O[C@@H](Oc3cc(O)c(OC)c(OC)c3)[C@H](O)[C@@H](O)[C@@H]2O)cc(OC)c1O`, the inhibition at 5 µM in test [1] stood at 4.7%.

On to `COc1cc(C(=O)OC[C@H]2O[C@@H](Oc3cc(O)c(OC)c(OC)c3)[C@H](O)[C@@H](O)[C@@H]2O)ccc1O`, for which, in test [1], the inhibition at 5 µM came out at 6.5%.

Turning to `C[C@@H]1C[C@H]2[C@@H]3CCC4=CC(=O)C=C[C@]4(C)[C@@]3(F)[C@@H](O)C[C@]2(C)[C@@]1(O)C(=O)CO` [DEXAMETHASONE], the inhibition at 5 µM in test [1] amounted to 74.7%.

For orientation: IC50 means the midpoint of a concentration-inhibition curve. Turning to `C/C=C(/C)C(=O)O[C@H]1CC(C)(C)C[C@H]2C3=CC[C@@H]4[C@@]5(C)CC[C@H](O[C@@H]6O[C@H](C(=O)O)[C@@H](O)[C@H](O[C@@H]7OC[C@H](O)[C@H](O)[C@H]7O[C@@H]7OC[C@@H](O)[C@H](O)[C@H]7O)[C@H]6O[C@@H]6O[C@H](CO)[C@H](O)[C@H](O)[C@H]6O)C(C)(C)[C@@H]5CC[C@@]4(C)[C@]3(C)C[C@@H](O)[C@@]12CO` [GORDONOSIDE I], the inhibition at 5 µM in test [1] stood at 96.6%. In addition, the IC50 in test [2] was determined as 140 nM.

As for `C/C=C(/C)C(=O)O[C@H]1CC(C)(C)C[C@H]2C3=CC[C@@H]4[C@@]5(C)CC[C@H](O[C@@H]6O[C@H](C(=O)O)[C@@H](O)[C@H](O[C@@H]7OC[C@H](O)[C@H](O)[C@H]7O[C@@H]7OC[C@@H](O)[C@H](O)[C@H]7O)[C@H]6O[C@@H]6O[C@H](CO)[C@H](O)[C@H](O)[C@H]6O)C(C)(C)[C@@H]5CC[C@@]4(C)[C@]3(C)[C@@H](O)[C@@H](O)[C@@]12CO` [GORDONOSIDE J], in test [1], the inhibition at 5 µM is 9.1%.

Turning to `CC1(C)CC[C@]2(C(=O)O[C@@H]3O[C@H](CO)[C@@H](O)[C@H](O)[C@H]3O)[C@H](O)C[C@]3(C)C(=CC[C@@H]4[C@@]5(C)CC[C@H](O[C@@H]6O[C@H](C(=O)O)[C@@H](O)[C@H](O[C@@H]7OC[C@H](O)[C@H](O)[C@H]7O)[C@H]6O)C(C)(C)[C@@H]5CC[C@]43C)[C@@H]2C1` [GORDONOSIDE K], the inhibition at 5 µM in test [1] amounted to 6.4%.

Regarding `CC1(C)CC[C@]2(C(=O)O[C@@H]3O[C@H](CO)[C@@H](O)[C@H](O)[C@H]3O)[C@H](O)C[C@]3(C)C(=CC[C@@H]4[C@@]5(C)CC[C@H](O[C@@H]6O[C@H](C(=O)O)[C@@H](O)[C@H](O[C@@H]7OC[C@H](O)[C@H](O)[C@H]7O[C@@H]7OC[C@H](O)[C@H](O)[C@H]7O)[C@H]6O)C(C)(C)[C@@H]5CC[C@]43C)[C@@H]2C1` [GORDONOSIDE L], the inhibition at 5 µM in test [1] was 14%.

For `C[C@@H]1O[C@@H](O[C@H]2[C@H](O[C@@H]3[C@@H](O)[C@H](O[C@H]4CC[C@]5(C)[C@H]6CC=C7[C@@H]8CC(C)(C)CC[C@]8(C(=O)O[C@@H]8O[C@H](CO)[C@@H](O)[C@H](O)[C@H]8O)[C@H](O)C[C@@]7(C)[C@]6(C)CC[C@H]5C4(C)C)O[C@H](C(=O)O)[C@H]3O)OC[C@H](O)[C@@H]2O)[C@H](O)[C@H](O)[C@H]1O` [GORDONOSIDE M], the inhibition at 5 µM in test [1] was 2.9%.

Turning to `CC1(C)CC[C@]2(C(=O)O[C@@H]3O[C@H](CO)[C@@H](O)[C@H](O)[C@H]3O)[C@H](O)C[C@]3(C)C(=CC[C@@H]4[C@@]5(C)CC[C@H](O[C@@H]6O[C@H](C(=O)O)[C@@H](O)[C@H](O[C@@H]7OC[C@H](O)[C@H](O)[C@H]7O[C@@H]7OC[C@@H](O)[C@H](O)[C@H]7O)[C@H]6O[C@@H]6O[C@H](CO)[C@@H](O)[C@H](O)[C@H]6O)C(C)(C)[C@@H]5CC[C@]43C)[C@@H]2C1` [GORDONOSIDE N], in test [1], the inhibition at 5 µM came out at 8.9%.

Regarding `CC1(C)CC[C@]2(C(=O)O[C@@H]3O[C@H](CO)[C@@H](O)[C@H](O)[C@H]3O)[C@H](O)C[C@]3(C)C(=CC[C@@H]4[C@@]5(C)CC[C@H](O[C@@H]6O[C@H](C(=O)O)[C@@H](O)[C@H](O[C@@H]7OC[C@H](O)[C@H](O)[C@H]7O[C@@H]7OC[C@@H](O)[C@H](O)[C@H]7O)[C@H]6O[C@@H]6O[C@H](CO)[C@H](O)[C@H](O)[C@H]6O)C(C)(C)[C@@H]5CC[C@]43C)[C@@H]2C1` [GORDONOSIDE O], the inhibition at 5 µM in test [1] turned out to be 12.6%.

On to `C[C@@H]1O[C@@H](O[C@@H]2[C@@H](O)[C@H](O[C@H]3[C@H](O[C@H]4CC[C@]5(C)[C@H]6CC=C7[C@@H]8CC(C)(C)CC[C@]8(C(=O)O[C@@H]8O[C@H](CO)[C@@H](O)[C@H](O)[C@H]8O)[C@H](O)C[C@@]7(C)[C@]6(C)CC[C@H]5C4(C)C)O[C@H](C(=O)O)[C@@H](O)[C@@H]3O[C@@H]3OC[C@@H](O)[C@H](O)[C@H]3O)O[C@H](CO)[C@H]2O)[C@H](O)[C@H](O)[C@H]1O` [GORDONOSIDE P], for which the inhibition at 5 µM in test [1] is 5.9%.
